Experimental data taken from ChEMBL document CHEMBL1126768, “A mechanism-based inactivation study of neutral endopeptidase 24.11” (J Med Chem, 1993).

B1: Angiotensin-converting enzyme (Rattus norvegicus), P47820 (protein)
chain: MGAASGQRGRWPLSPPLLMLSLLLLLLLPPSPAPALDPGLQPGNFSADEAGAQLFADSYNSSAEVVMFQSTAASWAHDTNITEENARLQEEAALINQEFAEVWGKKAKELYESIWQNFTDQKLRRIIGSVQTLGPANLPLTQRLQYNSLLSNMSRIYSTGKVCFPNKTATCWSLDPELTNILASSRNYAKVLFAWEGWHDAVGIPLRPLYQDFTALSNEAYRQDGFSDTGAYWRSWYESPSFEESLEHLYHQVEPLYLNLHAFVRRALHRRYGDKYINLRGPIPAHLLGDMWAQSWENIYDMVVPFPDKPNLDVTSTMVQKGWNATHMFRVAEEFFTSLGLSPMPPEFWAESMLEKPADGREVVCHASAWDFYNRKDFRIKQCTRVTMDQLSTVHHEMGHVQYYLQYKDLHVSLRRGANPGFHEAIGDVLALSVSTPAHLHKIGLLDRVANDIESDINYLLKMALEKIAFLPFGYLVDQWRWGVFSGRTPPSRYNYDWWYLRTKYQGICPPVARNETHFDAGAKFHIPSVTPYIRYFVSFVLQFQFHQALCKEAGHQGPLHQCDIYQSTKAGAKLQQVLQAGCSRPWQEVLKDLVGSDALDASALMEYFQPVSQWLQEQNQRNGEVLGWPEYQWRPPLPDNYPEGIDLETDEAKANRFVEEYDRTAKVLWNEYAEANWHYNTNITIEGSKILLQKNKEVSNHTLKYGTWAKTFDVSNFQNSTIKRIIKKVQNVDRAVLPPNELEEYNQILLDMETTYSVANVCYTNGTCLSLEPDLTNIMATSRKYEELLWVWKSWRDKVGRAILPFFPKYVDFSNKIAKLNGYSDAGDSWRSSYESDDLEQDLEKLYQELQPLYLNLHAYVRRSLHRHYGSEYINLDGPIPAHLLGNMWAQTWSNIYDLVAPFPSAPSIDATEAMIKQGWTPRRIFKEADNFFTSLGLLPVPPEFWNKSMLEKPTDGREVVCHASAWDFYNGKDFRIKQCTSVNMEELVIAHHEMGHIQYFMQYKDLPVTFREGANPGFHEAIGDVLALSVSTPKHLHSLNLLSSEGSGYEHDINFLMKMALDKIAFIPFSYLIDQWRWRVFDGSITKENYNQEWWSLRLKYQGLCPPVPRSQGDFDPGSKFHVPANVPYIRYFISFIIQFQFHEALCRAAGHTGPLYKCDIYQSKEAGKLLADAMKLGYSKQWPEAMKIITGQPNMSASAIMNYFKPLTEWLVTENRRHGETLGWPEYTWTPNTARAEGSLPESSRVNFLGMYLEPQQARVGQWVLLFLGVALLVATVGLAHRLYNIHNHHSLRRPHRGPQFGSEVELRHS
B2: Neprilysin (Homo sapiens), P08473 (protein)
chain: MGKSESQMDITDINTPKPKKKQRWTPLEISLSVLVLLLTIIAVTMIALYATYDDGICKSSDCIKSAARLIQNMDATTEPCTDFFKYACGGWLKRNVIPETSSRYGNFDILRDELEVVLKDVLQEPKTEDIVAVQKAKALYRSCINESAIDSRGGEPLLKLLPDIYGWPVATENWEQKYGASWTAEKAIAQLNSKYGKKVLINLFVGTDDKNSVNHVIHIDQPRLGLPSRDYYECTGIYKEACTAYVDFMISVARLIRQEERLPIDENQLALEMNKVMELEKEIANATAKPEDRNDPMLLYNKMTLAQIQNNFSLEINGKPFSWLNFTNEIMSTVNISITNEEDVVVYAPEYLTKLKPILTKYSARDLQNLMSWRFIMDLVSSLSRTYKESRNAFRKALYGTTSETATWRRCANYVNGNMENAVGRLYVEAAFAGESKHVVEDLIAQIREVFIQTLDDLTWMDAETKKRAEEKALAIKERIGYPDDIVSNDNKLNNEYLELNYKEDEYFENIIQNLKFSQSKQLKKLREKVDKDEWISGAAVVNAFYSSGRNQIVFPAGILQPPFFSAQQSNSLNYGGIGMVIGHEITHGFDDNGRNFNKDGDLVDWWTQQSASNFKEQSQCMVYQYGNFSWDLAGGQHLNGINTLGENIADNGGLGQAYRAYQNYIKKNGEEKLLPGLDLNHKQLFFLNFAQVWCGTYRPEYAVNSIKTDVHSPGNFRIIGTLQNSAEFSEAFHCRKNSYMNPEKKCRVW

Experiments:
[1] = substrate: N#CCC(=O)NC(Cc1ccccc1)C(=O)NC(Cc1ccccc1)C(=O)O; assay: Michaelis-Menten constant determined for Angiotensin I converting enzyme
[2] = substrate: N#CCC(=O)CC(Cc1ccccc1)C(=O)NC(Cc1ccccc1)C(=O)O
[3] = substrate: N#CCC(=O)NC(Cc1ccccc1)C(=O)NC(Cc1ccccc1)C(=O)O; assay: Michaelis-Menten constant determined for Neutral endopeptidase (NEP)
Method in brief: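 Recombinant human NEP from CHO cells (>99% pure), 0.5 μM in 50 mM HEPES pH 7.4 with 10% p-dioxane, incubated at 25 °C with inactivator at 0.5–7.5 μM final. Aliquots diluted 1:100 into DAGNPG assay solution (50 mM Tris pH 7.4, 37 °C), fluorescence read at ex 342/em 562 nm. Pseudo-first-order kobs plotted double-reciprocally against inactivator concentration to give kinact and Km.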

Protein | Km [1] [mM] | Km [2] [mM] | Km [3] [mM]
B1 | 10.5 | – | –
B2 | – | 5.1 | 2.38
